In ChEMBL document CHEMBL5058577, “EUbOPEN Chemogenomics Library 2 (Multiplex)” (2022):

Tested on: Fibroblast
Test: Multiplex assay against human fibroblast
Assay type: toxicity, cell-based
Method in brief: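 Values for tubulin, mitochondrial-mass and membrane-permeability phenotypes are per cents of cells with healthy nuclei. These cells were identified by CellPathfinder machine-learning gating of live cells that had been stained at seeding with Hoechst33342, BioTracker Green Microtubule Cytoskeleton Dye, MitoTracker Red and Annexin V Alexa Fluor 680 and imaged on a CQ1 microscope at 37°C and 5% CO2 after compound addition. The gating first set Hoechst high-intensity objects apart from normal cells, then split normal cells into healthy, pyknosed or fragmented nuclei, and pyknosed cells into mitotic or apoptotic.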

[1] = 12 h, 1 µM, compound concentration 1 uM, replicate 1
[2] = 12 h, 1 µM, compound concentration 1 uM, replicate 2
[3] = 12 h, 10 µM, compound concentration 10 uM, replicate 1
[4] = 12 h, 10 µM, compound concentration 10 uM, replicate 2
[5] = 24 h, 1 µM, compound concentration 1 uM, replicate 1
[6] = 24 h, 1 µM, compound concentration 1 uM, replicate 2
[7] = 24 h, 10 µM, compound concentration 10 uM, replicate 1
[8] = 24 h, 10 µM, compound concentration 10 uM, replicate 2
[9] = 48 h, 1 µM, compound concentration 1 uM, replicate 1
[10] = 48 h, 1 µM, compound concentration 1 uM, replicate 2
[11] = 48 h, 10 µM, compound concentration 10 uM, replicate 1
[12] = 48 h, 10 µM, compound concentration 10 uM, replicate 2

## Cl.Clc1ccc2nsnc2c1NC1=NCCN1 [TIZANIDINE HYDROCHLORIDE]
[1]
  Population Apoptotic (%): 38%
  Population Fragmented Nuclei (%): 10%
  Population Healthy Nuclei (%): 72%
  Population Hoechst High Intensity Objects (%): 3%
  Population Membrane Permeable-Phenotype (%): 0%
  Population Mitochondria Different-Phenotype (%): 4%
  Population Mitotic Cells (%): 61%
  Population Normal (%): 96%
  Population Pyknosed Nuclei (%): 17%
  Population Tubulin-Different-Phenotype (%): 21%
  Total Cell Count: 155
[2]
  Population Apoptotic (%): 33%
  Population Fragmented Nuclei (%): 24%
  Population Healthy Nuclei (%): 49%
  Population Hoechst High Intensity Objects (%): 4%
  Population Membrane Permeable-Phenotype (%): 5%
  Population Mitochondria Different-Phenotype (%): 5%
  Population Mitotic Cells (%): 66%
  Population Normal (%): 95%
  Population Pyknosed Nuclei (%): 25%
  Population Tubulin-Different-Phenotype (%): 50%
  Total Cell Count: 182
[3]
  Population Apoptotic (%): 36%
  Population Fragmented Nuclei (%): 18%
  Population Healthy Nuclei (%): 60%
  Population Hoechst High Intensity Objects (%): 4%
  Population Membrane Permeable-Phenotype (%): 0%
  Population Mitochondria Different-Phenotype (%): 8%
  Population Mitotic Cells (%): 64%
  Population Normal (%): 95%
  Population Pyknosed Nuclei (%): 20%
  Population Tubulin-Different-Phenotype (%): 29%
  Total Cell Count: 129
[4]
  Population Apoptotic (%): 21%
  Population Fragmented Nuclei (%): 24%
  Population Healthy Nuclei (%): 45%
  Population Membrane Permeable-Phenotype (%): 7%
  Population Mitochondria Different-Phenotype (%): 7%
  Population Mitotic Cells (%): 78%
  Population Pyknosed Nuclei (%): 29%
  Population Tubulin-Different-Phenotype (%): 33%
  Total Cell Count: 143
[5]
  Population Apoptotic (%): 52%
  Population Fragmented Nuclei (%): 6%
  Population Healthy Nuclei (%): 76%
  Population Hoechst High Intensity Objects (%): 2%
  Population Membrane Permeable-Phenotype (%): 0%
  Population Mitochondria Different-Phenotype (%): 0%
  Population Mitotic Cells (%): 47%
  Population Normal (%): 97%
  Population Pyknosed Nuclei (%): 16%
  Population Tubulin-Different-Phenotype (%): 16%
  Total Cell Count: 146
[6]
  Population Apoptotic (%): 42%
  Population Fragmented Nuclei (%): 26%
  Population Healthy Nuclei (%): 49%
  Population Hoechst High Intensity Objects (%): 4%
  Population Membrane Permeable-Phenotype (%): 9%
  Population Mitochondria Different-Phenotype (%): 4%
  Population Mitotic Cells (%): 57%
  Population Normal (%): 95%
  Population Pyknosed Nuclei (%): 24%
  Population Tubulin-Different-Phenotype (%): 50%
  Total Cell Count: 182
[7]
  Population Apoptotic (%): 45%
  Population Fragmented Nuclei (%): 19%
  Population Healthy Nuclei (%): 60%
  Population Hoechst High Intensity Objects (%): 1%
  Population Membrane Permeable-Phenotype (%): 0%
  Population Mitochondria Different-Phenotype (%): 5%
  Population Mitotic Cells (%): 54%
  Population Normal (%): 98%
  Population Pyknosed Nuclei (%): 20%
  Population Tubulin-Different-Phenotype (%): 20%
  Total Cell Count: 122
[8]
  Population Apoptotic (%): 47%
  Population Healthy Nuclei (%): 48%
  Population Hoechst High Intensity Objects (%): 2%
  Population Membrane Permeable-Phenotype (%): 9%
  Population Mitochondria Different-Phenotype (%): 6%
  Population Mitotic Cells (%): 52%
  Population Normal (%): 97%
  Population Pyknosed Nuclei (%): 32%
  Population Tubulin-Different-Phenotype (%): 34%
  Total Cell Count: 135
[9]
  Population Apoptotic (%): 47%
  Population Fragmented Nuclei (%): 17%
  Population Healthy Nuclei (%): 71%
  Population Hoechst High Intensity Objects (%): 2%
  Population Membrane Permeable-Phenotype (%): 2%
  Population Mitochondria Different-Phenotype (%): 1%
  Population Mitotic Cells (%): 52%
  Population Normal (%): 97%
  Population Pyknosed Nuclei (%): 10%
  Population Tubulin-Different-Phenotype (%): 19%
  Total Cell Count: 167
[10]
  Population Apoptotic (%): 55%
  Population Fragmented Nuclei (%): 29%
  Population Healthy Nuclei (%): 47%
  Population Hoechst High Intensity Objects (%): 6%
  Population Membrane Permeable-Phenotype (%): 6%
  Population Mitochondria Different-Phenotype (%): 8%
  Population Mitotic Cells (%): 44%
  Population Normal (%): 93%
  Population Pyknosed Nuclei (%): 23%
  Population Tubulin-Different-Phenotype (%): 56%
  Total Cell Count: 166
[11]
  Population Apoptotic (%): 69%
  Population Fragmented Nuclei (%): 26%
  Population Healthy Nuclei (%): 56%
  Population Hoechst High Intensity Objects (%): 2%
  Population Membrane Permeable-Phenotype (%): 0%
  Population Mitochondria Different-Phenotype (%): 5%
  Population Mitotic Cells (%): 30%
  Population Normal (%): 97%
  Population Pyknosed Nuclei (%): 17%
  Population Tubulin-Different-Phenotype (%): 26%
  Total Cell Count: 133
[12]
  Population Apoptotic (%): 63%
  Population Fragmented Nuclei (%): 35%
  Population Healthy Nuclei (%): 42%
  Population Membrane Permeable-Phenotype (%): 6%
  Population Mitochondria Different-Phenotype (%): 11%
  Population Mitotic Cells (%): 36%
  Population Pyknosed Nuclei (%): 21%
  Population Tubulin-Different-Phenotype (%): 44%
  Total Cell Count: 141

## Cc1ccc(/C(=C\CN2CCCC2)c2ccccn2)cc1 [TRIPROLIDINE]
[1]
  Population Apoptotic (%): 52%
  Population Fragmented Nuclei (%): 17%
  Population Healthy Nuclei (%): 64%
  Population Hoechst High Intensity Objects (%): 3%
  Population Membrane Permeable-Phenotype (%): 0%
  Population Mitochondria Different-Phenotype (%): 9%
  Population Mitotic Cells (%): 47%
  Population Normal (%): 96%
  Population Pyknosed Nuclei (%): 18%
  Population Tubulin-Different-Phenotype (%): 29%
  Total Cell Count: 119
[2]
  Population Apoptotic (%): 41%
  Population Fragmented Nuclei (%): 28%
  Population Healthy Nuclei (%): 45%
  Population Hoechst High Intensity Objects (%): 4%
  Population Membrane Permeable-Phenotype (%): 1%
  Population Mitotic Cells (%): 58%
  Population Normal (%): 95%
  Population Pyknosed Nuclei (%): 25%
  Population Tubulin-Different-Phenotype (%): 60%
  Total Cell Count: 127
[3]
  Population Apoptotic (%): 57%
  Population Fragmented Nuclei (%): 14%
  Population Healthy Nuclei (%): 64%
  Population Hoechst High Intensity Objects (%): 2%
  Population Membrane Permeable-Phenotype (%): 0%
  Population Mitochondria Different-Phenotype (%): 5%
  Population Mitotic Cells (%): 42%
  Population Normal (%): 97%
  Population Pyknosed Nuclei (%): 20%
  Population Tubulin-Different-Phenotype (%): 44%
  Total Cell Count: 139
[4]
  Population Apoptotic (%): 50%
  Population Fragmented Nuclei (%): 26%
  Population Healthy Nuclei (%): 52%
  Population Membrane Permeable-Phenotype (%): 9%
  Population Mitochondria Different-Phenotype (%): 9%
  Population Mitotic Cells (%): 50%
  Population Pyknosed Nuclei (%): 21%
  Population Tubulin-Different-Phenotype (%): 59%
  Total Cell Count: 141
[5]
  Population Apoptotic (%): 43%
  Population Fragmented Nuclei (%): 17%
  Population Healthy Nuclei (%): 69%
  Population Hoechst High Intensity Objects (%): 4%
  Population Membrane Permeable-Phenotype (%): 1%
  Population Mitochondria Different-Phenotype (%): 3%
  Population Mitotic Cells (%): 56%
  Population Normal (%): 95%
  Population Pyknosed Nuclei (%): 13%
  Population Tubulin-Different-Phenotype (%): 23%
  Total Cell Count: 128
[6]
  Population Apoptotic (%): 46%
  Population Fragmented Nuclei (%): 29%
  Population Healthy Nuclei (%): 43%
  Population Hoechst High Intensity Objects (%): 9%
  Population Membrane Permeable-Phenotype (%): 6%
  Population Mitochondria Different-Phenotype (%): 6%
  Population Mitotic Cells (%): 53%
  Population Normal (%): 90%
  Population Pyknosed Nuclei (%): 27%
  Population Tubulin-Different-Phenotype (%): 64%
  Total Cell Count: 121
[7]
  Population Apoptotic (%): 47%
  Population Fragmented Nuclei (%): 15%
  Population Healthy Nuclei (%): 68%
  Population Hoechst High Intensity Objects (%): 4%
  Population Membrane Permeable-Phenotype (%): 0%
  Population Mitochondria Different-Phenotype (%): 3%
  Population Mitotic Cells (%): 52%
  Population Normal (%): 95%
  Population Pyknosed Nuclei (%): 15%
  Population Tubulin-Different-Phenotype (%): 41%
  Total Cell Count: 142
[8]
  Population Apoptotic (%): 58%
  Population Fragmented Nuclei (%): 29%
  Population Healthy Nuclei (%): 52%
  Population Hoechst High Intensity Objects (%): 2%
  Population Membrane Permeable-Phenotype (%): 6%
  Population Mitochondria Different-Phenotype (%): 12%
  Population Mitotic Cells (%): 41%
  Population Normal (%): 97%
  Population Pyknosed Nuclei (%): 17%
  Population Tubulin-Different-Phenotype (%): 62%
  Total Cell Count: 141
[9]
  Population Apoptotic (%): 54%
  Population Fragmented Nuclei (%): 26%
  Population Healthy Nuclei (%): 65%
  Population Hoechst High Intensity Objects (%): 3%
  Population Membrane Permeable-Phenotype (%): 1%
  Population Mitochondria Different-Phenotype (%): 2%
  Population Mitotic Cells (%): 45%
  Population Normal (%): 96%
  Population Pyknosed Nuclei (%): 8%
  Population Tubulin-Different-Phenotype (%): 31%
  Total Cell Count: 135
[10]
  Population Apoptotic (%): 52%
  Population Fragmented Nuclei (%): 29%
  Population Healthy Nuclei (%): 48%
  Population Hoechst High Intensity Objects (%): 7%
  Population Membrane Permeable-Phenotype (%): 7%
  Population Mitochondria Different-Phenotype (%): 10%
  Population Mitotic Cells (%): 48%
  Population Normal (%): 92%
  Population Pyknosed Nuclei (%): 21%
  Population Tubulin-Different-Phenotype (%): 57%
  Total Cell Count: 124
[11]
  Population Apoptotic (%): 38%
  Population Fragmented Nuclei (%): 20%
  Population Healthy Nuclei (%): 69%
  Population Hoechst High Intensity Objects (%): 7%
  Population Membrane Permeable-Phenotype (%): 1%
  Population Mitochondria Different-Phenotype (%): 6%
  Population Mitotic Cells (%): 61%
  Population Normal (%): 92%
  Population Pyknosed Nuclei (%): 9%
  Population Tubulin-Different-Phenotype (%): 35%
  Total Cell Count: 142
[12]
  Population Apoptotic (%): 42%
  Population Fragmented Nuclei (%): 32%
  Population Healthy Nuclei (%): 56%
  Population Hoechst High Intensity Objects (%): 5%
  Population Membrane Permeable-Phenotype (%): 5%
  Population Mitochondria Different-Phenotype (%): 9%
  Population Mitotic Cells (%): 57%
  Population Normal (%): 94%
  Population Pyknosed Nuclei (%): 10%
  Population Tubulin-Different-Phenotype (%): 54%
  Total Cell Count: 140
